# From ChEMBL document CHEMBL1121364, “Nucleoside conjugates as potential antitumor agents. 3. Synthesis and antitumor activity of 1-(beta-D-arabinofuranosyl)cytosine conjugates of corticosteroids” (1980)
# Key:
# L1210 [1] = test: Antitumor activity in the mice with intraperitoneal implanted L1210 lymphoid leukemia at the dose of 17.7 and 27.7 mg/kg/day x 5 was determined as mean survival of treated group compared to untreated; 10.5/9.5; assay type: functional, Mus musculus
# In short: (§1)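 C3D2F1/J female mice (C3H/HeJ female × DBA/2J male), groups of six to eight, average weight 25 g. Inoculated ip with 1 × 10^6 L1210 ascites cells taken from DBA/2Ha donor mice bearing 3-5 day old tumors. Compounds were dissolved in 0.154 N NaOH, neutralized with 0.154 N HCl (final 0.9% NaCl), and given ip daily for 5 days from 24 h post-implant. Median survival T/C; ILS = (T/C − 1) × 100; 30-day survivors counted.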
# L1210 [2] = test: Antitumor activity in mice with intraperitoneal implanted L1210 lymphoid leukemia at the dose 9.2 and 14.5 mg/kg/day x 5 was determined as weight change (g/mouse) on 8th day; assay type: functional
# In short: (§2)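 Female C3D2F1/J mice (C3H/HeJ × DBA/2J), groups of six to eight, average weight 25 g. Each mouse got 1 × 10^6 L1210 ascites cells ip, taken from DBA/2Ha donor mice bearing 3-5 day tumors. Compound was dissolved in 0.154 N NaOH and neutralized with 0.154 N HCl (final 0.9% NaCl). Dosed ip daily ×5, starting 24 h after implant. Recorded body weight change on day 8, survival range, median survival and 30-day survivors. ILS = (T/C − 1) × 100.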
# L1210 [3] = test: Antitumor activity in mice with intraperitoneal implanted L1210 lymphoid leukemia at the dose 17.7 and 27.7 mg/kg/day x 5 was determined as weight change (g/mouse) on 8th day; assay type: functional; in short: as §2
# L1210 [4] = test: Antitumor activity in the mice with intraperitoneal implanted L1210 lymphoid leukemia at the dose of 9.2 and 14.5 mg/kg/day x 5 was determined as mean survival of treated group compared to untreated; 12/11; assay type: functional, Mus musculus
# L1210 [5] = test: Antitumor activity in the mice with intraperitoneal implanted L1210 lymphoid leukemia at the dose 17.7 and 27.7 mg/kg/day x 5 was determined and number of animals survived on 30 th day were reported; 0/8; assay type: functional, Mus musculus; in short: as §2
# L1210 [6] = test: Antitumor activity in the mice with intraperitoneal implanted L1210 lymphoid leukemia at the dose 9.2 and 14.5 mg/kg/day x 5 was determined as percentage increase in the life span as compared with control tumor bearers; assay type: functional, Mus musculus; in short: as §1
# L1210 [7] = test: Antitumor activity in the mice with intraperitoneal implanted L1210 lymphoid leukemia at the dose 17.7 and 27.7 mg/kg/day x 5 was determined as Survival time in days; Range is 7-17 days; assay type: functional, Mus musculus; in short: as §2
# L1210 [8] = test: Antitumor activity in the mice with intraperitoneal implanted L1210 lymphoid leukemia at the dose 9.2 and 14.5 mg/kg/day x 5 was determined as Survival time in days; Range is 12-16 days; assay type: functional, Mus musculus; in short: as §1
# L1210 [9] = test: Antitumor activity in the mice with intraperitoneal implanted L1210 lymphoid leukemia at the dose 17.7 and 27.7 mg/kg/day x 5 was determined as percentage increase in the life span as compared with control tumor bearers; assay type: functional, Mus musculus; in short: as §2
# L1210 [10] = test: Antitumor activity in the mice with intraperitoneal implanted L1210 lymphoid leukemia at the dose 9.2 and 14.5 mg/kg/day x 5 was determined and number of animals survived on 30 th day were reported; 0/6; assay type: functional, Mus musculus; in short: as §1
# L1210 [11] = test: Antitumor activity in the mice with intraperitoneal implanted L1210 lymphoid leukemia at the dose of 75 mg/kg/day x 5 was determined as mean survival of treated group compared to untreated; 18/9.5; assay type: functional, Mus musculus
# L1210 [12] = test: Antitumor activity in the mice with intraperitoneal implanted L1210 lymphoid leukemia at the dose of 50 mg/kg/day x 5 was determined as mean survival of treated group compared to untreated; 20.5/8; assay type: functional, Mus musculus
# L1210 [13] = test: Antitumor activity in mice with intraperitoneal implanted L1210 lymphoid leukemia at the dose 75 mg/kg/day x 5 was determined as weight change (g/mouse) on 8th day; assay type: functional
# In short: (§3)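 C3D2F1/J female mice (C3H/HeJ × DBA/2J), groups of six to eight, average 25 g, inoculated ip with 1 × 10^6 L1210 ascites cells taken from DBA/2Ha donor mice carrying 3-5 day tumors. Compound dissolved in 0.154 N NaOH, then neutralized with 0.154 N HCl to give 0.9% NaCl. Given ip daily for 5 consecutive days starting 24 h after implantation. Body weight change per mouse recorded on day 8.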
# L1210 [14] = test: In Vitro evaluation for the antiproliferative activity by observing the growth inhibition of L1210 lymphoid leukemia cells in culture at 72 hour; assay type: functional, Mus musculus
# In short: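 Growth of L1210 lymphoid leukemia cells in culture measured by Trypan blue exclusion of viable cells after 72 h of drug exposure. ED50 is the concentration giving 50% growth inhibition. In some runs the compound was first preincubated in medium at 37 °C for 24 or 48 h before the assay.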
# L1210 [15] = test: Antitumor activity in mice with intraperitoneal implanted L1210 lymphoid leukemia at the dose 25 mg/kg/day x 5 was determined as weight change (g/mouse) on 8th day; assay type: functional; in short: as §3
# L1210 [16] = test: Antitumor activity in mice with intraperitoneal implanted L1210 lymphoid leukemia at the dose 50 mg/kg/day x 5 was determined as weight change (g/mouse) on 8th day; assay type: functional; in short: as §3
# L1210 [17] = test: Antitumor activity in the mice with intraperitoneal implanted L1210 lymphoid leukemia at the dose 25 mg/kg/day x 5 was determined and number of animals survived on 30 th day were reported; 1/8; assay type: functional, Mus musculus; in short: as §2
# L1210 [18] = test: Antitumor activity in the mice with intraperitoneal implanted L1210 lymphoid leukemia at the dose 50 mg/kg/day x 5 was determined as Survival time in days; Range is 14-24 days; assay type: functional, Mus musculus; in short: as §2
# L1210 [19] = test: Antitumor activity in the mice with intraperitoneal implanted L1210 lymphoid leukemia at the dose 50 mg/kg/day x 5 was determined and number of animals survived on 30 th day were reported; 0/8; assay type: functional, Mus musculus; in short: as §2
# L1210 [20] = test: Antitumor activity in the mice with intraperitoneal implanted L1210 lymphoid leukemia at the dose 75 mg/kg/day x 5 was determined and number of animals survived on 30 th day were reported; 1/8; assay type: functional, Mus musculus; in short: as §1
# L1210 [21] = test: Antitumor activity in the mice with intraperitoneal implanted L1210 lymphoid leukemia at the dose 50 mg/kg/day x 5 was determined as percentage increase in the life span as compared with control tumor bearers; assay type: functional; conditions: Mus musculus, L1210, ip; in short: as §1
# L1210 [22] = test: Antitumor activity in the mice with intraperitoneal implanted L1210 lymphoid leukemia at the dose 75 mg/kg/day x 5 was determined as percentage increase in the life span as compared with control tumor bearers; assay type: functional; conditions: Mus musculus, L1210, ip; in short: as §1
# L1210 [23] = test: Antitumor activity in the mice with intraperitoneal implanted L1210 lymphoid leukemia at the dose 75 mg/kg/day x 5 was determined as Survival time in days; Range is 15-37 days; assay type: functional, Mus musculus; in short: as §1
# L1210 [24] = test: Antitumor activity in the mice with intraperitoneal implanted L1210 lymphoid leukemia at the dose 25 mg/kg/day x 5 was determined as Survival time in days; Range is 13- >45 days; assay type: functional, Mus musculus; in short: as §2
# L1210 [25] = test: Antitumor activity in the mice with intraperitoneal implanted L1210 lymphoid leukemia at the dose 25 mg/kg/day x 5 was determined as percentage increase in the life span as compared with control tumor bearers; assay type: functional; conditions: Mus musculus, L1210, ip; in short: as §2
# L1210 [26] = test: Antitumor activity in the mice with intraperitoneal implanted L1210 lymphoid leukemia at the dose of 25 mg/kg/day x 5 was determined as mean survival of treated group compared to untreated; 17.5/9.5; assay type: functional, Mus musculus; in short: as §1
structure (smiles),measurement,setting,value
C[C@]12CCC(=O)C=C1CC[C@H]1[C@@H]3CC[C@](O)(C(=O)CO)[C@@]3(C)C[C@H](O)[C@@]12F.Nc1ccn([C@@H]2O[C@H](CO)[C@@H](O)[C@@H]2O)c(=O)n1,T/C,L1210 [1],10.5
same,Weight change,L1210 [2],-4.47 g mouse-1
same,Weight change,L1210 [3],-3.48 g mouse-1
same,T/C,L1210 [4],12
same,Survivors,L1210 [5],0
same,ILS,L1210 [6],9%
same,Survival time,L1210 [7],7 days
same,Survival time,L1210 [8],12 days
same,ILS,L1210 [9],11%
same,Survivors,L1210 [10],0
C[C@H]1C[C@@H]2[C@H]([C@@H](O)C[C@@]3(C)[C@H]2CC[C@]3(O)C(=O)COP(=O)(O)OC[C@H]2O[C@@H](n3ccc(N)nc3=O)[C@@H](O)[C@@H]2O)[C@@]2(C)C=CC(=O)C=C12,T/C,L1210 [11],18
same,T/C,L1210 [12],20.5
same,Weight change,L1210 [13],-1.07 g mouse-1
same,ED 50,L1210 [14],450 nM
same,Weight change,L1210 [15],2 g mouse-1
same,Weight change,L1210 [16],-1.08 g mouse-1
same,Survivors,L1210 [17],1
same,Survival time,L1210 [18],14 days
same,Survivors,L1210 [19],0
same,Survivors,L1210 [20],1
same,ILS at 50 mg/kg/day,L1210 [21],156%
same,ILS at 75 mg/kg/day,L1210 [22],90%
same,Survival time,L1210 [23],15 days
same,Survival time,L1210 [24],13 days
same,ILS at 25 mg/kg/day,L1210 [25],84%
same,T/C,L1210 [26],17.5
